This is an account of results in ChEMBL document CHEMBL5712901, “DOT1L inhibition blocks multiple myeloma cell proliferation by suppressing IRF4-MYC signaling” (2019).

Calls of active or inactive are those of the source. The rule behind the calls is not given here.

For assay [1], the system named is RPMI-8226. Put plainly: Antiproliferative activity against human RPMI-8226 cells treated 3 days at 1 uM. Format: functional, cell-based. The note with it: time 3.0 day. A digest of the protocol: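 Cell lines in 6-well plates, 2 × 10^4 to 8 × 10^5 cells/well, exposed to DOT1L inhibitor at 0.25-1 μM or DMSO, with medium and drug refreshed every 3 days. Viability read with Cell Counting Kit-8 on a microplate reader. Values normalized to untreated cells; mean of 3 replications ± SEM.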

The test system of assay [2] is RPMI-8226. Put plainly: Antitumor activity against compound pretreated cells human RPMI-8226 cells at 1 uM for 3 days xenografted in SCID mouse assessed as reduction of tumor volume measured upto 36 days. The assay is classed as functional, cell-based. The note with it: time 39.0 day. Summed up: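 Ex vivo pretreatment: RPMI-8226 cells exposed to 1 μM DOT1L inhibitor or DMSO for 3 days. Then 1 × 10^7 cells in 200 μl RPMI-1640 injected subcutaneously into the thighs of 6-week-old C.B-17 SCID mice, with drug-treated cells in the left thigh and DMSO cells in the right. Tumor measured every 3 days by calipers; volume = length × width²/2; n = 5, mean ± SEM.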
On the technique in general: Xenograft models place foreign cells or tissue in a host animal.

Assay [3] concerns MM1.S. In words: Induction of apoptosis in human MM1.S cells assessed as necrotic cells at 1 uM for 6 days by annexin-V based propidium iodide staining based flow cytometric analysis (reference value: 1.8%). The assay is classed as functional. The note with it: time 6 day.
For assay [4], the system named is RPMI-8226. Put plainly: Effect on human RPMI-8226 cells assessed as change in IRF4 mRNA level at 1 uM for 3 days by ChIP-qPCR analysis. The assay is classed as functional, cell-based. The following applies: time 3.0 day. Summed up: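 ChIP-qPCR for H3K79me2 at IRF4-MYC signaling genes after 1 μM inhibitor or DMSO for 3 days. Signal normalized to input DNA. An intergenic region 28 kb upstream of KLF2 served as negative control. Mean of 3 replications ± SEM.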
(In qPCR the cycle at which signal appears reflects the starting amount.)

Assay [5] has as its system RPMI-8226. Put plainly: Upregulation of IFN in human RPMI-8226 cells assessed as increase in IFIT1 gene at 1 uM for 6 days by qRT-PCR analysis. Format: functional, cell-based. The following applies: time 6.0 day.
Assay [6] deals with MM1.S. In words: Upregulation of IFN in human MM1.S cells assessed as increase in ISG15 gene at 1 uM for 6 days by qRT-PCR analysis. Format: functional, cell-based. The following applies: time 6.0 day.
Assay [7] has as its system MM1.S. Put plainly: Upregulation of IFN in human MM1.S cells assessed as increase in IFI44 gene at 1 uM for 6 days by qRT-PCR analysis. The note with it: time 6.0 day.
Assay [8] deals with MM1.S. In words: Upregulation of DOT1L in human MM1.S cells by qRT-PCR analysis. The assay is classed as functional, cell-based. Summed up: (§1)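 Basal DOT1L transcript in untreated myeloma cell lines measured by qRT-PCR, normalized to ACTB; mean of 3 replicates with SEM.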
Another assay concerns U-266. In words: Upregulation of DOT1L in human U-266 cells by qRT-PCR analysis. The assay is classed as functional, cell-based. Summed up:
as §1

Assay [9] concerns RPMI-8226. Put plainly: Upregulation of ALPK1 gene in human RPMI-8226 cells at 1 uM for 6 days by. The assay is classed as functional, cell-based. The following applies: time 6.0 day.
Assay [10] relates to RPMI-8226. In words: Upregulation of BMF gene in human RPMI-8226 cells at 1 uM for 6 days by. The note with it: time 6.0 day. The assay is classed as functional, cell-based.
For assay [11], the system named is RPMI-8226. In words: Upregulation of CPQ gene in human RPMI-8226 cells at 1 uM for 6 days by. The assay is classed as functional, cell-based. The note with it: time 6.0 day. A digest of the protocol: (§2)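 Human myeloma lines RPMI-8226 and MM.1S exposed to 1 μM DOT1L inhibitor, or DMSO, for 6 days. Whole-genome expression profiled on gene expression microarray.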

Assay [12] relates to RPMI-8226. Put plainly: Upregulation of EMID1 gene in human RPMI-8226 cells at 1 uM for 6 days by. The assay is classed as functional, cell-based. The note with it: time 6.0 day. A digest of the protocol: as §2
In assay [13] the test system is RPMI-8226. Put plainly: Upregulation of FZD1 gene in human RPMI-8226 cells at 1 uM for 6 days by. Format: functional, cell-based. The note with it: time 6.0 day. Summed up:
as §2

In assay [14] the test system is RPMI-8226. Put plainly: Upregulation of GNAI1 gene in human RPMI-8226 cells at 1 uM for 6 days by. Format: functional, cell-based. The following applies: time 6.0 day. A digest of the protocol:
as §2

For assay [15], the system named is RPMI-8226. Put plainly: Upregulation of GPD2 gene in human RPMI-8226 cells at 1 uM for 6 days by. The assay is classed as functional, cell-based. The following applies: time 6.0 day. A digest of the protocol:
as §2

Assay [16] has as its system RPMI-8226. Put plainly: Upregulation of HLA-DPB1 gene in human RPMI-8226 cells at 1 uM for 6 days by. Format: functional, cell-based. The note with it: time 6.0 day.
The test system of assay [17] is RPMI-8226. Put plainly: Upregulation of LY86 gene in human RPMI-8226 cells at 1 uM for 6 days by. The note with it: time 6.0 day. The assay is classed as functional, cell-based.
Assay [18] relates to RPMI-8226. In words: Upregulation of MILR1 gene in human RPMI-8226 cells at 1 uM for 6 days by. Format: functional, cell-based. The note with it: time 6.0 day.
Assay [19] relates to RPMI-8226. Put plainly: Upregulation of NREP gene in human RPMI-8226 cells at 1 uM for 6 days by. Format: functional, cell-based. The following applies: time 6.0 day.
The test system of assay [20] is RPMI-8226. Put plainly: Upregulation of PRRT2 gene in human RPMI-8226 cells at 1 uM for 6 days by. The assay is classed as functional, cell-based. The following applies: time 6.0 day.
The subject of assay [21] is RPMI-8226. In words: Upregulation of RIMBP3 gene in human RPMI-8226 cells at 1 uM for 6 days by. The note with it: time 6.0 day. The assay is classed as functional, cell-based.
The test system of assay [22] is RPMI-8226. In words: Upregulation of RORC gene in human RPMI-8226 cells at 1 uM for 6 days by. Format: functional, cell-based. The note with it: time 6.0 day.
Assay [23] has as its system RPMI-8226. Put plainly: Upregulation of TP53I3 gene in human RPMI-8226 cells at 1 uM for 6 days by. Format: functional, cell-based. The following applies: time 6.0 day.
Assay [24] relates to RPMI-8226. In words: Upregulation of XKR3 gene in human RPMI-8226 cells at 1 uM for 6 days by. Format: functional, cell-based. The following applies: time 6.0 day.
Assay [25] has as its system RPMI-8226. In words: Upregulation of ZNF75D gene in human RPMI-8226 cells at 1 uM for 6 days by. Format: functional, cell-based. The following applies: time 6.0 day.
The subject of assay [26] is MM1.S. In words: Upregulation of APOL4 gene in human MM1.S cells at 1 uM for 6 days by. Format: functional, cell-based. The following applies: time 6.0 day.
The subject of assay [27] is MM1.S. In words: Upregulation of CCDC96 gene in human MM1.S cells at 1 uM for 6 days by. Format: functional, cell-based. The note with it: time 6.0 day.
Assay [28] has as its system MM1.S. Put plainly: Upregulation of CCR2 gene in human MM1.S cells at 1 uM for 6 days by. The assay is classed as functional, cell-based. The following applies: time 6.0 day.
Assay [29] concerns MM1.S. In words: Upregulation of CXCL10 gene in human MM1.S cells at 1 uM for 6 days by. The assay is classed as functional, cell-based. The following applies: time 6.0 day. Summed up:
as §2

The test system of assay [30] is MM1.S. In words: Upregulation of EMID1 gene in human MM1.S cells at 1 uM for 6 days by. Format: functional, cell-based. The note with it: time 6.0 day. Summed up:
as §2

Assay [31] relates to MM1.S. Put plainly: Upregulation of ENC1 gene in human MM1.S cells at 1 uM for 6 days by. Format: functional, cell-based. The note with it: time 6.0 day. Summed up:
as §2

The test system of assay [32] is MM1.S. In words: Upregulation of FBXO2 gene in human MM1.S cells at 1 uM for 6 days by. The assay is classed as functional, cell-based. The note with it: time 6.0 day. Summed up: as §2
In assay [33] the test system is MM1.S. In words: Upregulation of ID1 gene in human MM1.S cells at 1 uM for 6 days by. Format: functional, cell-based. The following applies: time 6.0 day.
Assay [34] relates to MM1.S. Put plainly: Upregulation of ID2 gene in human MM1.S cells at 1 uM for 6 days by. The following applies: time 6.0 day. The assay is classed as functional, cell-based.
In assay [35] the test system is MM1.S. In words: Upregulation of MMP9 gene in human MM1.S cells at 1 uM for 6 days by. The assay is classed as functional, cell-based. The following applies: time 6.0 day.
Assay [36] has as its system MM1.S. Put plainly: Upregulation of MYO1F gene in human MM1.S cells at 1 uM for 6 days by. The assay is classed as functional, cell-based. The note with it: time 6.0 day.
Assay [37] has as its system MM1.S. Put plainly: Upregulation of RGS1 gene in human MM1.S cells at 1 uM for 6 days by. The assay is classed as functional, cell-based. The following applies: time 6.0 day.
The subject of assay [38] is MM1.S. Put plainly: Upregulation of TP53I11 gene in human MM1.S cells at 1 uM for 6 days by. Format: functional, cell-based. The following applies: time 6.0 day.
The test system of assay [39] is RPMI-8226. In words: Effect on human RPMI-8226 cells assessed as change in Myc mRNA level at 1 uM for 6 days by qRT-PCR analysis. The note with it: time 6.0 day.
Assay [40] relates to RPMI-8226. In words: Effect on human RPMI-8226 cells assessed as change in IRF4 mRNA level at 1 uM for 6 days by qRT-PCR analysis. The following applies: time 6.0 day.

Consider `CC(C)N(C[C@H]1O[C@@H](n2cnc3c(N)ncnc32)[C@H](O)[C@@H]1O)[C@H]1C[C@@H](CCc2nc3cc(C(C)(C)C)ccc3[nH]2)C1` [PINOMETOSTAT], for which the outcome in the assay on RPMI-8226 [1], in the assay with RPMI-8226 [2], with RPMI-8226 [4], in the assay on RPMI-8226 [5], with MM1.S [6] and with MM1.S [7] was Active. The Activity with MM1.S [3] worked out at 2.47%.
Consider `CC(C)N(CCCNC(=O)Nc1ccc(C(C)(C)C)cc1)C[C@H]1O[C@@H](n2cc(Br)c3c(N)ncnc32)[C@H](O)[C@@H]1O`, for which the outcome with MM1.S [8], in the assay on U-266, with RPMI-8226 [9], in the assay on RPMI-8226 [10], in the assay on RPMI-8226 [11] and with RPMI-8226 [12] was Active. Also, the result in the assay with RPMI-8226 [13], with RPMI-8226 [14], in the assay with RPMI-8226 [15], with RPMI-8226 [16], in the assay on RPMI-8226 [17] and with RPMI-8226 [18] was Active. The outcome in the assay with RPMI-8226 [19], in the assay with RPMI-8226 [20], in the assay with RPMI-8226 [21], in the assay with RPMI-8226 [22], in the assay on RPMI-8226 [23] and with RPMI-8226 [24] was Active. The outcome in the assay on RPMI-8226 [25], in the assay on MM1.S [26], in the assay on MM1.S [27], in the assay on MM1.S [28], with MM1.S [29] and with MM1.S [30] was Active. The result in the assay with MM1.S [31], in the assay with MM1.S [32], in the assay on MM1.S [33], with MM1.S [34], in the assay with MM1.S [35] and with MM1.S [36] was Active. Further, the outcome with MM1.S [37], in the assay with MM1.S [38], in the assay with RPMI-8226 [39] and in the assay on RPMI-8226 [40] was Active.
